# Screening data (PubChem BioAssay)
# Only some compounds are listed: those with a hit (about 2.4% of all), similar ones and a draw of the others.
# dFosB act: activators of delta FosB homodimer, primary screen, biochemical, fluorescence polarization, TAMRA-CDK5 oligo, single point; activation, % at 25 µM; Protein FosB (Mus musculus), P13346; purified delta FosB; percent of positive-control signal above neutral wells; AID 493131, 2011; 340,000 compounds, 0.99% hits;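 active = mean activation above about 17%, with every replicate also reaching it, limit read from the data, passing the limit was not always enough; inconclusive = only one of the two conditions met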
# Target sequence (P13346 whole entry, looked up): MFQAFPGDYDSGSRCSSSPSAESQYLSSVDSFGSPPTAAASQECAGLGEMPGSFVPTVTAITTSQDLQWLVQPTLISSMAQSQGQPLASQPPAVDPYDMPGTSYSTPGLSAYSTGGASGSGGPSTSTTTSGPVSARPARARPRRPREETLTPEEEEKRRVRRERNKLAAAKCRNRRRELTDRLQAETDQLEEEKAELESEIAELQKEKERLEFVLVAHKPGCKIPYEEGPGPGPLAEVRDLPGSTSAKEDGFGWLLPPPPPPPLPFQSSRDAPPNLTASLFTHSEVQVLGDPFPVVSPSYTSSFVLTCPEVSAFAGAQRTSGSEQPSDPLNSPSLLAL
# Rtt109 Vps75: inhibitors of C. albicans Rtt109/Vps75 HAT, primary screen, biochemical, ThioGlo CoA-SH fluorescence, plate reader. Histone acetyltransferase RTT109 (Candida albicans (strain SC5314 / ATCC MYA-2876)), …. purified Rtt109/Vps75, 4 h. inhibition, % at 34.9 µM. 330,000 compounds, 0.16% hits;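 active = inhibition of at least 50% in every replicate; inconclusive = best replicate reaches 50% inhibition but some replicates fall short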
# miR122 inh: miR-122 Renilla sensor signal increase in Huh7, primary screen, miR-122 inhibitor project, cell-based, single point, plate reader | 340,000 compounds, 0.3% hits | activation (reporter increase), % at 12.5 µM | Huh7 miR-122 Renilla luciferase sensor, 48 h; neutral wells = 0, positive control = 100 | AID 602342, 2012;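 active = mean replicate activation score at least 90 and every replicate individually at or above 90; inconclusive = only one of the two criteria met; inactive = neither criterion met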;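 also: higher luciferase means less miR-122 activity so hits act as miR-122 inhibitors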
# Cneo AK release: Cryptococcus neoformans cell lysis inducers, primary screen, AK release luminescence, single concentration; C. neoformans lysis, adenylate kinase release luminescence, 4 h; normalised: neutral wells 0, clomiphene wells 100; lysis activity, % at 15 µM; 360,000 compounds, 0.2% hits;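 active = mean lysis activity across replicates of at least 80%, whatever share of replicates individually reach that level; inactive = mean lysis activity below 80%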
#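 Test system: log-phase Cryptococcus neoformans yeast cells; Quantity: yeast cell density of 5 × 10^6 cells/mL; Buffer or medium: YPD; Doses: single compound concentration per well; Timing: 4 h at 37 °C static, read 1 h later; Measured by: AK luminescence; Read-out basis: lysis from increased AK signal; Control set: Clomiphene as positive control.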
# INS-1E GSIS act: GLuc luminescence reporter in INS-1E cells, primary screen for activators of glucose-dependent secretion of insulin; activation, % at 16.6 µM; 370,000 compounds, 0.61% hits; INS-1E GLuc reporter insulin secretion, 2-3 h; AID 743287, 2014;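 active = lowest replicate activation of at least 40%, so every replicate reaches that level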;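 also: 0% = median of neutral control wells and 100% = median of IBMX positive control wells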
# HIV Env fusion: inhibitors of HIV-1 Env-driven cell-cell fusion, primary screen, HeLa-JRFL effector, CEM21 target cells, luciferase; inhibition, % at 12.3 µM; AID 651610, 2012; 360,000 compounds, 1.1% hits;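 active = mean replicate inhibition score of at least 50 and every replicate individually at or above 50; inconclusive = only one of the two criteria met; inactive = mean below 50 and not all replicates reaching 50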;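 also: 0% = plate neutral controls and 100% = maraviroc near 300 nM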
# An asterisk follows results filed as active; ? = inconclusive; . = not tested or not shown; [ ] = dose if it differs, or a comment.
SMILES,dFosB act,Rtt109 Vps75,miR122 inh,Cneo AK release,INS-1E GSIS act,HIV Env fusion
C[C@@H]1CCCCO[C@@H](CN(C)Cc2ccc(Cl)c(Cl)c2)[C@H](C)CN([C@H](C)CO)C(=O)c2cc(NC(=O)Nc3ccc4c(c3)OCO4)ccc2O1,.,.,-0.6[16.7 µM],56.7,-0.4,29.3[16.7 µM]
COc1ccc(-c2cc(-c3ccccc3)c(C#N)c(S(C)=O)n2)cc1 (configuration not stated),-16.5,0.1,4.9,-0.8,.,-84.5
Cc1ccc(S(=O)(=O)Nc2cccc3c2O[C@H](CN(C)Cc2ccc(Cl)c(Cl)c2)[C@H](C)CN([C@H](C)CO)C3=O)cc1,.,.,0.1[16.7 µM],.,-2.8,85.2*[16.7 µM]
COc1ccc2c3c(n(C)c2c1)[C@H](CO)N(C(=O)Nc1ccc(F)cc1)CC31CN(C(=O)Nc2c(C)noc2C)C1,.,.,.,.,-27.1,5.1[16.7 µM]
CCOc1ccc(Br)cc1S(=O)(=O)NCCN1CCCC1,0.2,-10.3,32.5,-0.1,0.1,4.4
Cc1nn(-c2ccccc2)c(N2CCCC2)c1/C=N/O,-8.9,-2.9,1.0,0.8,91.2*,.
COc1cc(CN2CC3(CN(C(C)=O)C3)c3c([nH]c4cc(OC)ccc34)[C@H]2CO)cc(OC)c1,.,.,.,.,-2.1,.
CCOC(=O)c1ccc(NS(=O)(=O)c2cc(C)ccc2OC)cc1,-3.7,10.2,373.0*,-0.6,.,31.1
COc1ccc(Nc2nc(N3CCCC3)nc3ccccc23)c(OC)c1,38.7*,14.8,-27.6,6.2,8.3,-82.8
COc1cccc(-c2ccc([C@H]3[C@H]4CN(C(=O)C5CCCCC5)CC(=O)N4[C@H]3CO)cc2)c1,.,.,.,.,-14.5,.
CC(C)NC(=O)Nc1ccc2c(c1)C(=O)N([C@@H](C)CO)C[C@@H](C)[C@@H](CN(C)Cc1ccncc1)OCCCC[C@H](C)O2,.,.,-0.5[16.7 µM],0.5,1.8,0.9[16.7 µM]
O=C(Nc1ccc([N+](=O)[O-])cc1)Nc1ccc(OC(F)F)c(Cl)c1,-2.2,-6.7,.,.,173.9*,42.6
O=S(=O)(c1ccc(NC(=S)N2CCN(c3ccccc3F)CC2)cc1)N1CCOCC1,-6.6,2.2,.,.,-5.5,58.8*
Cc1ccc(S(=O)(=O)Nc2ccc3c(c2)C(=O)N([C@H](C)CO)C[C@@H](C)[C@@H](CN(C)Cc2ccc(-c4ccccc4)cc2)O3)cc1,.,.,-15.6[16.7 µM],0.9,4.0,59.7*[16.7 µM]
CSc1nnc2c3cc(F)ccc3n(Cc3ccccc3)c2n1,-1.5,-6.5,163.6*,9.9,.,-74.4
COC(=O)[C@H](CC(C)C)NS(=O)(=O)N[C@@H](CC(C)C)C(=O)OC,3.9,7.3,-8.0,3.5,6.9,-22.0
S=C(NCCc1ccc(Cl)cc1)NCc1ccccc1,-8.6,13.6,1.1,114.5*,.,.
C[C@H]1CN([C@@H](C)CO)C(=O)c2cccc(NS(=O)(=O)c3ccc(F)cc3)c2O[C@H]1CN(C)C(=O)Nc1cccc2ccccc12,.,.,19.0[16.7 µM],0.3,-6.9,.
CSC1=C(C#N)C(c2ccccc2C)C(C#N)=C(N)N1 (configuration not stated),1.0,4.3,-2.0,6.3,.,61.7*
C/C(=N\OCC(=O)N/N=C/c1ccc(C)cc1O)c1cccs1,-6.6,12.9,-0.3,-1.0,.,-47.9
O=C(C[C@@H]1CC[C@@H]2NC[C@@H](O)COC[C@H]2O1)NCCN1CCCC1,.,.,36.2[16.7 µM],1.5,8.0,.
COc1cc(/C=N/NC(=O)c2c(C)nnn2-c2nonc2N)ccc1O,0.4,.,.,.,-1.9,-5.1
Cc1ccc2ccccc2c1C(O)c1ncc(-c2ccccc2F)[nH]1 (configuration not stated),.,.,175.4*,3.0,-1.5,6.2
